ChEMBL document CHEMBL1139140, “Synthesis, antimycobacterial activity evaluation, and QSAR studies of chalcone derivatives” (2007)

Key:
[1] = system: Mycobacterium tuberculosis; experiment: Antimicrobial activity against Mycobacterium tuberculosis H37Rv at 50 ug/ml assessed as reduction of relative light units; type: functional; set-up: scale not given: the % may be the effect or the level left
In short: (§1)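 Luciferase reporter phage assay on M. tuberculosis H37Rv. Bacteria (McFarland No.2 suspension) in G7H9, with or without compound, incubated 72 h at 37 °C; two drug-free controls per sample. Phage phAE129 with CaCl2 added, then 4 h at 37 °C. D-luciferin (0.3 mM, citrate pH 4.5) added; RLU read after 10 s integration, duplicate readings averaged. Percent RLU reduction versus control; repeated if control mean RLU <1000.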

[2] = system: Mycobacterium tuberculosis; experiment: Antimicrobial activity against Mycobacterium tuberculosis H37Rv at 100 ug/ml assessed as reduction of relative light units; type: functional; set-up: scale not given: the % may be the effect or the level left; in short: as §1

Compound | Activity [1] [%] | Activity [2] [%]
COc1ccccc1/C=C/C(=O)c1ccccc1 | 66.07 | 72.98
COc1ccc(/C=C/C(=O)c2cccc([N+](=O)[O-])c2)c(OC)c1 | 92.19 | 96.45
CSc1ccc(/C=C/C(=O)c2ccc([N+](=O)[O-])cc2)cc1 | 30.95 | 48.06
CSc1ccc(/C=C/C(=O)c2ccc(Cl)cc2)cc1 | 24.06 | 48.83
COc1ccc(/C=C/C(=O)c2ccc(Cl)cc2Cl)cc1OC | 0 | 12.17
COc1ccc(/C=C/C(=O)c2ccc(C)cc2)cc1 | 60.24 | 98.52
CN(C)c1ccc(/C=C/C(=O)c2cccc([N+](=O)[O-])c2)cc1 | 90.06 | 96.22
CSc1ccc(/C=C/C(=O)c2cccc(O)c2)cc1 | 31.59 | 98.86
COc1ccc(C(=O)/C=C/c2ccc(SC)cc2)cc1 | 7.36 | 17.38
CSc1ccc(/C=C/C(=O)c2ccc(C)cc2)cc1 | 16.88 | 51.59
CSc1ccc(/C=C/C(=O)c2ccccc2O)cc1 | 68.41 | 90.52
CSc1ccc(/C=C/C(=O)c2ccccc2)cc1 | 46.29 | 66.51
CSc1ccc(/C=C/C(=O)c2ccc(Cl)cc2Cl)cc1 | 0 | 0
CSc1ccc(/C=C/C(=O)c2ccc(Br)cc2)cc1 | 0 | 21.87
CN(C)c1ccc(/C=C/C(=O)c2ccccc2)cc1 | 70.02 | 70.18
COc1ccccc1/C=C/C(=O)c1cccc([N+](=O)[O-])c1 | 84.16 | 97.94
CSc1ccc(/C=C/C(=O)c2ccc(O)cc2)cc1 | 29.25 | 55.16
COc1ccc(/C=C/C(=O)c2cccc(O)c2)cc1 | 98.9 | 99.04
CSc1ccc(/C=C/C(=O)c2cccc([N+](=O)[O-])c2)cc1 | 0 | 0
COc1ccc(/C=C/C(=O)c2cccc([N+](=O)[O-])c2)cc1OC | 64.61 | 89.27
COc1ccccc1/C=C/C(=O)c1ccc([N+](=O)[O-])cc1 | 94.3 | 98.15
CN(C)c1ccc(/C=C/C(=O)c2ccc(Cl)cc2Cl)cc1 | 31.55 | 33.8
COc1cc(/C=C/C(=O)c2ccccc2)cc(OC)c1OC | 43.16 | 63.9
COc1ccc(/C=C/C(=O)c2ccccc2)cc1 [4-METHOXY CHALCONE] | 58.75 | 65.08
O=C(/C=C/c1ccccc1)c1ccccc1 [CHALCONE] | 41.93 | 50.64
